Consider three compounds from paper PMC3563353 (Bioconjugate chemistry, 2012).

“Also recorded” adds a separate entry of the source.

In one experiment the test system is MC4R. To be noted: cell lines engineered to overexpress MC4R; cited from earlier work.
For the next experiment, the system named is MC5R. To be noted: cell lines engineered to overexpress MC5R; cited from earlier work.
In experiment [1] the test system is A375/MC1R and A375 xenograft tumors. In words: In vivo fluorescence imaging of bilateral A375 / A375/MC1R xenograft tumors. Also noted: species or system nu/nu mice. To be noted: p<0.05.
The test system of the next experiment is B16F10 xenograft tumors. Format: in vivo, nu/nu mice. To be noted: 3 nmol/kg i.v., melanotic B16F10 xenograft.
A further experiment has as its system A375/MC1R cells. In words: In vitro MC1R probe uptake study by fluorescence microscopy, A375/MC1R cells. Type of experiment: cell-based, human. To be noted: 10 minute pre-incubation with 2 μM NDP-α-MSH before probe. The method, boiled down:
(§1)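 Cy5-conjugated MC1R ligand probe at 15 nM in medium, on live cells (1 × 10^4/well) grown 16 h on glass coverslips. Cells: A375/MC1R (stable hMC1R transfectant, 300 μg/ml G418) or melanotic B16F10-Luc; DMEM, 10% FBS, 37°C, 5% CO2. Imaged by fluorescence microscopy from 40 s to 15 min. For blocking, 10 min pre-incubation with 2 μM NDP-α-MSH.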

A further experiment concerns B16F10 cells. Description: In vitro MC1R probe uptake study by fluorescence microscopy, B16F10 cells. Type of experiment: cell-based, mouse. The method, boiled down:
as §1

“4-phenylbutyryl-His-DPhe-Arg-Trp-Gly-Lys”: the “affinity for MC4R (in words)” value in the experiment with MC4R was “high nanomolar”. For the same compound, the “affinity for MC5R (in words)” value in the experiment on MC5R is listed as “high nanomolar”.
Consider `CC1(C)C(=CC=C2CCCC(C=CC3=[N+](CCCCS(=O)(=O)O)c4ccc(S(=O)(=O)[O-])cc4C3(C)C)=C2Oc2ccc(S(=O)(=O)O)cc2)N(CCCCCC(=O)NCCN2C(=O)CC(SCCC(=O)NCCCC[C@H](NC(=O)CNC(=O)[C@H](Cc3c[nH]c4ccccc34)NC(=O)[C@H](CCCNC(=N)N)NC(=O)[C@@H](Cc3ccccc3)NC(=O)[C@H](Cc3c[nH]cn3)NC(=O)CCCc3ccccc3)C(N)=O)C2=O)c2ccc(S(=O)(=O)O)cc21` (stereo partly drawn) [MC1RL-800, 4-phenylbutyryl-His-DPhe-Arg-Trp-Gly-Lys(Mpr-IRDye800CW)-NH2], for which, in experiment [1], the “tumor uptake with co-injection of excess NDP-α-MSH peptide (in words)” value is listed as “significantly blocked”. Also, the “fluorescence detection in B16F10 tumors with the Optix MX3 imaging system” value with B16F10 xenograft tumors is reported as “not detectable”.
As to `CCN1C(=CC=CC=CC2=[N+](CCCCCC(=O)NCCN3C(=O)CC(SCCC(=O)NCCCC[C@H](NC(=O)CNC(=O)[C@H](Cc4c[nH]c5ccccc45)NC(=O)[C@H](CCCNC(=N)N)NC(=O)[C@@H](Cc4ccccc4)NC(=O)[C@H](Cc4c[nH]cn4)NC(=O)CCCc4ccccc4)C(N)=O)C3=O)c3ccc(S(=O)(=O)O)cc3C2(C)C)C(C)(C)c2cc(S(=O)(=O)[O-])ccc21` (stereo partly shown) [MC1RL-Cy5], the “binding and uptake of probe after blocking with NDP-α-MSH” value in the experiment with A375/MC1R cells is listed as “No binding or uptake; also recorded: completely blocked”. In the experiment with B16F10 cells (B16F10 cells pre-incubated with unlabeled NDP-α-MSH before probe), the “probe uptake by B16F10 cells after blocking with NDP-α-MSH” value is recorded as “blocking of probe-uptake was also observed; also recorded: completely blocked”. In the experiment on B16F10 cells (melanotic B16F10 cells with endogenous MC1R, 15 nM probe, 5 min time-point), the “probe uptake by B16F10 cells” value was “Probe uptake was also observed; also recorded: internalization of probe into the cells”.
